System: Fibroblast
Assay: Multiplex assay against human fibroblast
Type: toxicity, cell-based
In short: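 Live cells carried four stains from seeding: Hoechst33342, BioTracker Green Microtubule Cytoskeleton Dye, MitoTracker Red and Annexin V Alexa Fluor 680. They were imaged on a CQ1 microscope at 37°C and 5% CO2 after compound addition. Using CellPathfinder machine-learning gating, cells were split into Hoechst high-intensity objects or normal cells, normal cells into healthy, pyknosed or fragmented nuclei, and pyknosed cells into mitotic or apoptotic; tubulin, mitochondrial-mass and membrane-permeability phenotypes are per cents of healthy-nucleus cells.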

[1] = 12 h, 1 µM, compound concentration 1 uM, replicate 1
[2] = 12 h, 1 µM, compound concentration 1 uM, replicate 2
[3] = 12 h, 10 µM, compound concentration 10 uM, replicate 1
[4] = 12 h, 10 µM, compound concentration 10 uM, replicate 2
[5] = 24 h, 1 µM, compound concentration 1 uM, replicate 1
[6] = 24 h, 1 µM, compound concentration 1 uM, replicate 2
[7] = 24 h, 10 µM, compound concentration 10 uM, replicate 1
[8] = 24 h, 10 µM, compound concentration 10 uM, replicate 2
[9] = 48 h, 1 µM, compound concentration 1 uM, replicate 1
[10] = 48 h, 1 µM, compound concentration 1 uM, replicate 2
[11] = 48 h, 10 µM, compound concentration 10 uM, replicate 1
[12] = 48 h, 10 µM, compound concentration 10 uM, replicate 2

COc1cc(N2CCN(C)CC2)ccc1Nc1ncc2c(n1)N(C)c1ccccc1C(=O)N2C
Population Apoptotic (%) [1]: 58% | Population Fragmented Nuclei (%) [1]: 25% | Population Healthy Nuclei (%) [1]: 41% | Population Hoechst High Intensity Objects (%) [1]: 11% | Population Membrane Permeable-Phenotype (%) [1]: 14% | Population Mitochondria Different-Phenotype (%) [1]: 12% | Population Mitotic Cells (%) [1]: 41% | Population Normal (%) [1]: 88% | Population Pyknosed Nuclei (%) [1]: 32% | Population Tubulin-Different-Phenotype (%) [1]: 28% | Total Cell Count [1]: 135 | Population Apoptotic (%) [2]: 40% | Population Fragmented Nuclei (%) [2]: 5% | Population Healthy Nuclei (%) [2]: 82% | Population Hoechst High Intensity Objects (%) [2]: 4% | Population Membrane Permeable-Phenotype (%) [2]: 9% | Population Mitochondria Different-Phenotype (%) [2]: 21% | Population Mitotic Cells (%) [2]: 60% | Population Normal (%) [2]: 95% | Population Pyknosed Nuclei (%) [2]: 12% | Population Tubulin-Different-Phenotype (%) [2]: 15% | Total Cell Count [2]: 104 | Population Apoptotic (%) [3]: 65% | Population Fragmented Nuclei (%) [3]: 32% | Population Healthy Nuclei (%) [3]: 38% | Population Hoechst High Intensity Objects (%) [3]: 20% | Population Membrane Permeable-Phenotype (%) [3]: 17% | Population Mitochondria Different-Phenotype (%) [3]: 35% | Population Mitotic Cells (%) [3]: 34% | Population Normal (%) [3]: 79% | Population Pyknosed Nuclei (%) [3]: 28% | Population Tubulin-Different-Phenotype (%) [3]: 82% | Total Cell Count [3]: 127 | Population Apoptotic (%) [4]: 66% | Population Fragmented Nuclei (%) [4]: 15% | Population Healthy Nuclei (%) [4]: 61% | Population Hoechst High Intensity Objects (%) [4]: 5% | Population Membrane Permeable-Phenotype (%) [4]: 21% | Population Mitochondria Different-Phenotype (%) [4]: 96% | Population Mitotic Cells (%) [4]: 33% | Population Normal (%) [4]: 94% | Population Pyknosed Nuclei (%) [4]: 23% | Population Tubulin-Different-Phenotype (%) [4]: 100% | Total Cell Count [4]: 42 | Population Apoptotic (%) [5]: 60% | Population Fragmented Nuclei (%) [5]: 22% | Population Healthy Nuclei (%) [5]: 57% | Population Hoechst High Intensity Objects (%) [5]: 10% | Population Membrane Permeable-Phenotype (%) [5]: 17% | Population Mitochondria Different-Phenotype (%) [5]: 6% | Population Mitotic Cells (%) [5]: 39% | Population Normal (%) [5]: 89% | Population Pyknosed Nuclei (%) [5]: 19% | Population Tubulin-Different-Phenotype (%) [5]: 26% | Total Cell Count [5]: 159 | Population Apoptotic (%) [6]: 50% | Population Fragmented Nuclei (%) [6]: 9% | Population Healthy Nuclei (%) [6]: 75% | Population Hoechst High Intensity Objects (%) [6]: 6% | Population Membrane Permeable-Phenotype (%) [6]: 6% | Population Mitochondria Different-Phenotype (%) [6]: 12% | Population Mitotic Cells (%) [6]: 50% | Population Normal (%) [6]: 93% | Population Pyknosed Nuclei (%) [6]: 14% | Population Tubulin-Different-Phenotype (%) [6]: 6% | Total Cell Count [6]: 101 | Population Apoptotic (%) [7]: 60% | Population Fragmented Nuclei (%) [7]: 38% | Population Healthy Nuclei (%) [7]: 52% | Population Hoechst High Intensity Objects (%) [7]: 20% | Population Membrane Permeable-Phenotype (%) [7]: 5% | Population Mitochondria Different-Phenotype (%) [7]: 43% | Population Mitotic Cells (%) [7]: 40% | Population Normal (%) [7]: 79% | Population Pyknosed Nuclei (%) [7]: 9% | Population Tubulin-Different-Phenotype (%) [7]: 74% | Total Cell Count [7]: 140 | Population Apoptotic (%) [8]: 76% | Population Fragmented Nuclei (%) [8]: 11% | Population Healthy Nuclei (%) [8]: 63% | Population Hoechst High Intensity Objects (%) [8]: 8% | Population Membrane Permeable-Phenotype (%) [8]: 30% | Population Mitochondria Different-Phenotype (%) [8]: 93% | Population Mitotic Cells (%) [8]: 23% | Population Normal (%) [8]: 91% | Population Pyknosed Nuclei (%) [8]: 25% | Population Tubulin-Different-Phenotype (%) [8]: 66% | Total Cell Count [8]: 44 | Population Apoptotic (%) [9]: 54% | Population Fragmented Nuclei (%) [9]: 34% | Population Healthy Nuclei (%) [9]: 58% | Population Hoechst High Intensity Objects (%) [9]: 14% | Population Membrane Permeable-Phenotype (%) [9]: 19% | Population Mitochondria Different-Phenotype (%) [9]: 1% | Population Mitotic Cells (%) [9]: 45% | Population Normal (%) [9]: 85% | Population Pyknosed Nuclei (%) [9]: 7% | Population Tubulin-Different-Phenotype (%) [9]: 29% | Total Cell Count [9]: 176 | Population Apoptotic (%) [10]: 100% | Population Fragmented Nuclei (%) [10]: 25% | Population Healthy Nuclei (%) [10]: 72% | Population Hoechst High Intensity Objects (%) [10]: 7% | Population Membrane Permeable-Phenotype (%) [10]: 10% | Population Mitotic Cells (%) [10]: 0% | Population Normal (%) [10]: 92% | Population Pyknosed Nuclei (%) [10]: 1% | Population Tubulin-Different-Phenotype (%) [10]: 28% | Total Cell Count [10]: 83 | Population Apoptotic (%) [11]: 85% | Population Fragmented Nuclei (%) [11]: 49% | Population Healthy Nuclei (%) [11]: 45% | Population Hoechst High Intensity Objects (%) [11]: 28% | Population Membrane Permeable-Phenotype (%) [11]: 7% | Population Mitochondria Different-Phenotype (%) [11]: 12% | Population Mitotic Cells (%) [11]: 14% | Population Normal (%) [11]: 71% | Population Pyknosed Nuclei (%) [11]: 4% | Population Tubulin-Different-Phenotype (%) [11]: 44% | Total Cell Count [11]: 201 | Population Apoptotic (%) [12]: 100% | Population Fragmented Nuclei (%) [12]: 39% | Population Healthy Nuclei (%) [12]: 58% | Population Hoechst High Intensity Objects (%) [12]: 18% | Population Membrane Permeable-Phenotype (%) [12]: 5% | Population Mitochondria Different-Phenotype (%) [12]: 8% | Population Mitotic Cells (%) [12]: 0% | Population Normal (%) [12]: 81% | Population Pyknosed Nuclei (%) [12]: 2% | Population Tubulin-Different-Phenotype (%) [12]: 62% | Total Cell Count [12]: 188
